Data set [1] addresses T1, VDR (Homo sapiens, UniProt P11473).
T1 sequence (P11473 1-427): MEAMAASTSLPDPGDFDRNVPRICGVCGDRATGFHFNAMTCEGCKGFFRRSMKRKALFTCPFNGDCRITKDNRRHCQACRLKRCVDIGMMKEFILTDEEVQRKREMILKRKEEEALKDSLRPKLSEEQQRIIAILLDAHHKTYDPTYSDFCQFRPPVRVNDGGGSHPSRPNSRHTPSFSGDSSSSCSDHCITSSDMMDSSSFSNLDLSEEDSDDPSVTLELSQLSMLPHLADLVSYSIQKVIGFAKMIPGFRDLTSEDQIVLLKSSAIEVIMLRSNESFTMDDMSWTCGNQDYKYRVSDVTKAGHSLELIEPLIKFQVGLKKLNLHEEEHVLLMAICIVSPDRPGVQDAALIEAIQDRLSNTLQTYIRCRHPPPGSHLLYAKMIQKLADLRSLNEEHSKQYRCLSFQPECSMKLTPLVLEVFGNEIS
The data set is described as follows: VDR ultrafiltration affinity assay. The class given is binding. An outline of the steps: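 Commercial VDR in storage buffer incubated with test ligand for 30 min at 37 °C, dark, shaking. Ultrafiltered at 12,000 × g, 4 °C, rinsed with ice-cold 50 mM ammonium acetate, 0.1 mM NaCl, pH 8.0. Bound ligand released in methanol with genistein internal standard, dried under N2, analysed by LC-ion trap TOF MS, both polarities, m/z 100–1500. Controls were boiled hVDR or no protein, with lithocholic acid and curcumin as positives.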

For another data set, the target named is T2, human RXRα (Homo sapiens, UniProt P19793).
T2 sequence (P19793 1-462): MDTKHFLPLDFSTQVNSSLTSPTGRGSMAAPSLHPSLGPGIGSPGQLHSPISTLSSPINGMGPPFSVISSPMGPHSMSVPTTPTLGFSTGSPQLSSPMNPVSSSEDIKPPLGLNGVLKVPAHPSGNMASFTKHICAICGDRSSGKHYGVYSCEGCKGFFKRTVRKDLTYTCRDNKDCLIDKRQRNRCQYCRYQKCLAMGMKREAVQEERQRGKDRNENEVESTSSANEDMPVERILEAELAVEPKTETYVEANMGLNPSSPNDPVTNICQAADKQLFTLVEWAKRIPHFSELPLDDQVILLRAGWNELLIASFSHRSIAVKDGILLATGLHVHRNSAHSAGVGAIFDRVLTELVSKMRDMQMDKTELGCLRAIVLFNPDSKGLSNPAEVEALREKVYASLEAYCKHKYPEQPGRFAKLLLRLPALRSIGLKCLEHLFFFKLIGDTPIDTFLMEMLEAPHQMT
The data set can be described thus: RXRE-luciferase reporter gene assay. Particulars: for Max IR: maximum induction ratio observed: compounds tested at variable concentrations. The class given is cell-based.

The next data set relates to COS-1 cells. The data set can be described thus: % Cell Survival. The class given is cell-based. Particulars: concentration not given.
Data set [2] deals with T1, VDR. The data set is described as follows: Competitive binding against curcumin for VDR. The settings on record: equimolar concentration.
Data set [3] relates to MCF-7 breast cancer cells. Particulars: cited from earlier work.
For data set [4] the following is noted: cited from earlier work.

“Also recorded” adds a separate entry of the source. Where a name gives a salt, the structure may show the parent alone.

`NCCCCCCn1c2c(c3ccccc3c1=O)C(=O)c1ccccc1-2` [Compound 82]: the “Positive VDR signal” value on VDR [1] stood at 9397620.
Still for that read-out and setting: with `NCCCCCn1c2c(c3ccccc3c1=O)C(=O)c1ccccc1-2` [Compound 81] the figure was 7877048.
As for `Cl.NCCCn1c2c(c3ccc(N)cc3c1=O)Cc1ccccc1-2` [Compound 124, 3-Amino-6-(3-aminopropyl)-6,11-dihydro-5H-indeno[1,2-c]isoquinolin-5-one], the “RXR activity in words (active / inactive)” value on human RXRα is recorded as “good activity”. On VDR [1], the “Positive VDR signal” value was 1422175.
As to `CC(=O)Nc1ccc2c3c(n(CCCO)c(=O)c2c1)-c1ccccc1C3=O` [Compound 132], on human RXRα, the “RXR activity in words (active / inactive)” value is “inactive” and the “Max IR: maximum induction ratio observed” value is given as “NA (NA: Max IR not determined because IR < 2.)”. Moreover, in the data set with COS-1 cells (Table 7), the “% Cell Survival” value worked out at 90.6%.
As for `NCCCCn1c2c(c3ccccc3c1=O)C(=O)c1ccccc1-2` [Compound 80], on VDR [1], the “Positive VDR signal” value turned out to be 3320824.
In the case of `CC(=O)Nc1ccc2c3c(n(CCCN)c(=O)c2c1)-c1ccccc1C3=O` [Compound 131], on VDR [1], the “Positive VDR signal” value stood at 4875144.
In the case of `CN(C)CCCn1c2c(c3ccc(N)cc3c1=O)C(=O)c1ccccc1-2` [Compound 121, 3-Amino-6-(3-(dimethylamino)propyl)-5H-indeno[1,2-c]isoquinoline-5,11(6H)-dione], the “RXR activity in words (active / inactive)” value at human RXRα is on record as “high activity”. Besides, the “Positive VDR signal” value at VDR [1] turned out to be 2011978.
Turning to `Cn1c2c(c3ccc(CCCC(=O)O)cc3c1=O)C(=O)c1ccccc1-2` [Compound 19, 5-(6-Methyl-5,11-dioxo-6,11-dihydro-5H-indeno[1,2-c]isoquinolin-3-yl)butanoic Acid], the “RXR activity in words (active / inactive)” value on human RXRα was “inactive”.
Still for that read-out and setting: with `CC(=O)NCCCn1c2c(c3ccc(N)cc3c1=O)C(=O)c1ccccc1-2` [Compound 144] the entry was “significantly reduced the IR”.
`CN(C)c1ccc2c3c(n(CCCN)c(=O)c2c1)-c1ccccc1C3=O` [Compound 149]: on human RXRα, the “RXR activity in words (active / inactive)” value is “inactive” and the “Max IR: maximum induction ratio observed” value is “NA (NA: Max IR not determined because IR < 2.)”.
`CNCCCn1c2c(c3ccc(N)cc3c1=O)C(=O)c1ccccc1-2` [Compound 126]: the “RXR activity in words (active / inactive)” value on human RXRα is “high activity”. Besides, the “Positive VDR signal” value on VDR [1] was found to be 2155086.
Take `CCOC(=O)CNc1ccc2c3c(n(CCCN)c(=O)c2c1)-c1ccccc1C3=O` [Compound 62]: the “Positive VDR signal” value on VDR [1] is recorded as 152467.
Regarding `COC(=O)c1ccc2c3c(n(CCCN)c(=O)c2c1)-c1ccccc1C3=O.Cl` [Compound 73, Methyl 6-(3-Aminopropyl)-5,11-dioxo-6,11-dihydro-5H-indeno[1,2-c]isoquinoline-3-carboxylate Hydrochloride], on human RXRα, the “Max IR: maximum induction ratio observed” value was “NA (NA: Max IR not determined because IR < 2.)”.
The EC50 is the concentration needed to bring the measured effect to its halfway point. Read a low EC50 as higher potency in that assay. Regarding `NCCCn1c2c(c3ccccc3c1=O)C(=O)c1ccccc1-2` [Compound 79], at human RXRα, it took 10.2 µM to reach a half-maximal effect (EC50) and the “RXR activity in words (active / inactive)” value is reported as “high activity”. Also, the “% Cell Survival” value with COS-1 cells (Table 3) is reported as 52.5%. In addition, the “Positive VDR signal” value on VDR [1] amounted to 4013179.
With `CNCCCn1c2c(c3ccc(Br)cc3c1=O)C(=O)c1ccccc1-2` [Compound 95, 3-Bromo-5,6-dihydro-6-(3-N-methylaminopropyl)-5,11-dioxo-indeno[1,2-c]isoquinoline], the “RXR activity in words (active / inactive)” value at human RXRα is given as “active”.
Still for that read-out and setting: in the case of `Cc1ccc2c3c(n(C)c(=O)c2c1)-c1ccccc1C3=O` [Compound 36, 3,6-Dimethyl-5H-indeno[1,2-c]isoquinoline-5,11(6H)-dione] it was “not active”.
On to `NCCCn1c2c(c3ccc(N)cc3c1=O)C(=O)c1ccccc1-2` [Compound 3, 3-Amino-6-(3'-aminopropyl)-5H-indeno[1,2-c]isoquinoline-5,11-(6H)dione], for which the “RXR activity in words (active / inactive)” value at human RXRα is recorded as “high activity”. On VDR [1], the “Positive VDR signal” value is on record as 1903415. For the same molecule, the “competition with curcumin for binding to VDR” value on VDR [2] was “did not compete”. In data set [3], the “apoptosis in MCF-7 cells” value is “induce apoptosis in MCF-7 breast cancer cells in a dose-dependent manner”. Moreover, the “metabolism of the ketone group” value in data set [4] was “metabolized to an alcohol, which renders the compound inactive”.
On to `COc1cc2c3c(n(CCCN)c(=O)c2cc1OC)-c1ccc(F)cc1C3=O` [Compound 160], for which the “Max IR: maximum induction ratio observed” value at human RXRα is listed as “NA (NA: Max IR not determined because IR < 2.)”.
Turning to `O=C1c2ccccc2-c2c1c1ccc([N+](=O)[O-])cc1c(=O)n2CCCO` [Compound 145], on human RXRα, the “RXR activity in words (active / inactive)” value was “inactive”.
Regarding `Cl.NCCCn1c2c(c3ccc(C(=O)O)cc3c1=O)C(=O)c1ccccc1-2` [Compound 72, 6-(3-Aminopropyl)-5,11-dioxo-6,11-dihydro-5H-indeno[1,2-c]isoquinoline-3-carboxylic Acid Hydrochloride], at human RXRα, the “RXR activity in words (active / inactive)” value is reported as “lack of activity” and the “Max IR: maximum induction ratio observed” value was “NA (NA: Max IR not determined because IR < 2.)”.
In the case of `COC(=O)c1ccc2c3c(n(CCCn4ccnc4)c(=O)c2c1)-c1ccccc1C3=O` [Compound 68, Methyl 6-(3-(1H-Imidazol-1-yl)propyl)-5,11-dioxo-6,11-dihydro-5H-indeno[1,2-c]isoquinoline-3-carboxylate Hydrochloride], the “RXR activity in words (active / inactive)” value on human RXRα is “inactive; also recorded: lack of activity”.
As for `Cn1c2c(c3ccc(C=O)cc3c1=O)C(=O)c1ccccc1-2` [Compound 37, 6-Methyl-5,11-dioxo-6,11-dihydro-5H-indeno[1,2-c]isoquinoline-3-carbaldehyde], the “RXR activity in words (active / inactive)” value on human RXRα was “inactive”.
Same read-out and setting: in the case of `CN(C)CCCn1c2c(c3ccccc3c1=O)C(=O)c1ccccc1-2` [Compound 103, 5,6-Dihydro-6-(3-(dimethylamino)-1-propyl)-5,11-dioxo-11Hindeno[1,2-c]isoquinoline] it was “active; also recorded: high activity”; in that of `Cn1c2c(c3ccc(CC(=O)O)cc3c1=O)C(=O)c1ccccc1-2` [Compound 4, 2-(6-Methyl-5,11-dioxo-6,11-dihydro-5H-indeno[1,2-c]isoquinolin-3-yl)acetic Acid], “inactive”.

The values above are taken from paper PMC3623729 (Journal of medicinal chemistry, 2013).
